Data set [1] in a line: Inhibition of gamma secretase-mediated Abeta40 production.
Data set [2] is described as follows: AUC in CRND8 mouse. The class given is ADME, organism-based. Also noted: concentration or dose not given beside the values. The conditions noted are these: plasma.
Data set [3] is described as follows: Inhibition of gamma secretase-mediated Abeta42 production by cell based assay. The method, boiled down:
(§1)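 Cell-based assay measuring secreted Abeta40 and Abeta42. IC50 values are the means of two experiments.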

A further data set has as its target Cytochrome P450 3A4 (Homo sapiens, UniProt P08684). Put plainly: Inhibition of CYP3A4 preincubated for 30 mins. The class given is ADME.
The nature of data set [4]: Inhibition of gamma secretase-mediated Abeta40 production by cell based assay. A digest of the protocol:
as §1

The test system of data set [5] is Mus musculus. The experiment in a line: Inhibition of Abeta40 production in CRND8 mouse plasma at 30 mg/kg, po after 3 hrs. The class given is functional. The method, boiled down:
(§2)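 CRND8 transgenic mice were given a single oral dose of 30 mg/kg. Abeta40 was measured in plasma and brain cortex at 3 h, or at 6 h, after dosing. Results are expressed as percent inhibition of Abeta40.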

For data set [6], the system named is Mus musculus. Put plainly: Gastrointestinal toxicity in CRND8 mouse at 30 mg/kg, po after 3 hrs. Type of data set: organism-based. Further details: dose 30 mg/kg, route oral. The conditions noted are these: in vivo.
In data set [7] the test system is Mus musculus. The experiment in a line: Inhibition of Abeta40 production in CRND8 mouse brain cortex at 30 mg/kg, po after 3 hrs. Type of data set: functional. The method, boiled down: as §2
Data set [8] has as its system Mus musculus. The experiment in a line: Inhibition of Abeta40 production in CRND8 mouse plasma at 30 mg/kg, po after 6 hrs. Type of data set: functional. A digest of the protocol:
as §2

Data set [9] deals with Mus musculus. Put plainly: Inhibition of Abeta40 production in CRND8 mouse brain cortex at 30 mg/kg, po after 6 hrs. The class given is functional. A digest of the protocol: as §2

SMILES strings stand for the structures.

Sequence of Cytochrome P450 3A4 (P08684 whole entry): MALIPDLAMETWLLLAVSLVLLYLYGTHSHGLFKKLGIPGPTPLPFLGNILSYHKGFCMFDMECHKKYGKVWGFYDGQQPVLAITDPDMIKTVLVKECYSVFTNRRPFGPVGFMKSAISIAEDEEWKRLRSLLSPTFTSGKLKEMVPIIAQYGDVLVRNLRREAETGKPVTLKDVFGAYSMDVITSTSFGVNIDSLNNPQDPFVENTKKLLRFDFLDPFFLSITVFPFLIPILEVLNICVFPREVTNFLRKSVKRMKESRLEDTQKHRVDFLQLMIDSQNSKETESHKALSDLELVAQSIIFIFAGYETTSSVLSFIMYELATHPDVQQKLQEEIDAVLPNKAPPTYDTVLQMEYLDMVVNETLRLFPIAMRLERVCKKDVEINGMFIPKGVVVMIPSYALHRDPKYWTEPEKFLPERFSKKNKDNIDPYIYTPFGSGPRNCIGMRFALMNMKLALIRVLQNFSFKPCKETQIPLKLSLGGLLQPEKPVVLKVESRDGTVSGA

As usually defined, the IC50 is the concentration that inhibits the measured activity by half. Turning to `O=S(=O)(c1ccc(Cl)cc1)[C@H]1c2c(F)ccc(F)c2OC[C@@H]1CO` (relative stereo), the concentration for half-maximal inhibition (IC50) in data set [1] came to 510 nM.

`COC[C@H]1COc2c(F)ccc(F)c2[C@@]1(C)S(=O)(=O)c1ccc(Cl)cc1` (relative stereo) yielded a half-maximal inhibitory concentration (IC50) in data set [1] of 270 nM.

A word on the AUC: it is concentration integrated over time. The inhibition in vivo is the drop in the measured response relative to a control, in per cent. With `O=C1CCC2(S(=O)(=O)c3ccc(Cl)cc3)c3c(F)ccc(F)c3OCC2C1` (racemic), the area under the curve (AUC) in [2] amounted to 60 ng·h/mL. Moreover, the IC50 in data set [3] is 12 nM; on Cytochrome P450 3A4, 1200 nM; in [4], 17 nM; in [1], 13 nM. In the data set on Mus musculus [5], this molecule displayed an inhibition in vivo at 30 mg/kg of 19%.

In data set [1], `C[C@@H]1C[C@](C)(S(=O)(=O)c2ccc(Cl)cc2)c2c(F)ccc(F)c2O1` (relative stereo) displayed an IC50 of 1200 nM.

In turn, `C[C@H]1COc2c(F)ccc(F)c2[C@@H]1S(=O)(=O)c1ccc(Cl)cc1` (relative stereo) showed an IC50 in data set [1] of 64 nM.

The molecule `CCC1(S(=O)(=O)c2ccc(Cl)cc2)CC(CO)Oc2c(F)ccc(F)c21` (mixture of isomers) had an IC50 in data set [1] of 620 nM.

`O=S(=O)(N[C@@H]1CC[C@@]2(S(=O)(=O)c3ccc(Cl)cc3)c3c(F)ccc(F)c3OC[C@H]2C1)C(F)(F)F`: the Activity entry in the data set with Mus musculus [6] was “Non-toxic”. Further, the AUC in [2] was determined as 5050 ng·h/mL. Further, the concentration for half-maximal inhibition (IC50) in [3] is 46 nM; on Cytochrome P450 3A4 it was above 30000 nM; in data set [4], 108 nM; in data set [1] it was 27.1 nM. The figures for the inhibition in vivo at 30 mg/kg with Mus musculus [5] and in the data set on Mus musculus [7] were 90% and 42%, respectively.

The molecule `CC(=O)NC1CCC2(S(=O)(=O)c3ccc(Cl)cc3)c3c(F)ccc(F)c3OCC2C1` (racemic) had an AUC in data set [2] of 1720 ng·h/mL. The IC50 in [3] was found to be 107 nM; in data set [4], 145 nM; in [1], 107 nM.

With `O=S(=O)(N[C@@H]1CC[C@@]2(S(=O)(=O)c3ccc(Cl)cc3)c3c(F)ccc(F)c3OC[C@H]2C1)C1CC1`, the area under the curve (AUC) in [2] was found to be 1910 ng·h/mL. The IC50 in [3] is 4.3 nM; against Cytochrome P450 3A4, above 30000 nM; in data set [4], 9.3 nM; in [1] it was 8.4 nM. The inhibition in vivo at 30 mg/kg in the data set on Mus musculus [8] was 80%; in the data set on Mus musculus [9] it was 58%.

With `CC[C@@H]1C[C@](CC)(S(=O)(=O)c2ccc(Cl)cc2)c2c(F)ccc(F)c2O1` (relative stereo), the IC50 in data set [1] is 830 nM.

In [1], `NC1CCC2(S(=O)(=O)c3ccc(Cl)cc3)c3c(F)ccc(F)c3OCC2C1` (racemic) had a half-maximal inhibitory concentration (IC50) of 1700 nM.

As for `O=S(=O)(c1ccc(Cl)cc1)C12CCC(O)CC1COc1c(F)ccc(F)c12` (racemic), the area under the curve (AUC) in [2] came out at 164 ng·h/mL. In addition, the IC50 in [3] turned out to be 18 nM; in data set [4] it was 25 nM; in [1], 28 nM. For the same molecule, the inhibition in vivo at 30 mg/kg in the data set with Mus musculus [5] was determined as 44%; in the data set with Mus musculus [7] it was 55%.

For `CC1(S(=O)(=O)c2ccc(Cl)cc2)CCOc2c(F)ccc(F)c21` (racemic), 808 nM corresponded to half-maximal inhibition in data set [1] (IC50).

In [1], `C[C@H]1COc2c(F)ccc(F)c2[C@@]1(C)S(=O)(=O)c1ccc(Cl)cc1` (relative stereo) had an IC50 of 110 nM.

As for `O=S(=O)(N[C@@H]1CC[C@@]2(S(=O)(=O)c3ccc(Cl)cc3)c3c(F)ccc(F)c3OC[C@H]2C1)c1ccccn1`, the IC50 amounted to 26 nM in [3], 68 nM in [4] and 7.6 nM in [1]. This molecule yielded an inhibition in vivo at 30 mg/kg in the data set on Mus musculus [5] of 19%.

In data set [1], `O=S(=O)(c1ccc(Cl)cc1)C1CCOc2c(F)ccc(F)c21` (racemic) had an IC50 of 1600 nM.

`CCC1(S(=O)(=O)c2ccc(Cl)cc2)CCOc2c(F)ccc(F)c21` (racemic): the midpoint of inhibition in data set [1], the IC50, lay at 72 nM.

The values above are taken from ChEMBL document CHEMBL1156985 (Bioorg Med Chem Lett, 2010).
